Broadly, the IC50 is the midpoint of a concentration-inhibition curve. A higher IC50 goes with weaker potency.

This is an account of results in ChEMBL document CHEMBL1153573, “Synthesis of a series of N6-substituted adenosines with activity against trypanosomatid parasites” (Eur J Med Chem, 2009).

In the experiment the test system is Trypanosoma brucei rhodesiense. Description: Antitrypanosomal activity against Trypanosoma brucei rhodesiense STIB 900 after 72 hrs by alamar blue based microplate assay. The class given is functional, organism-based. The conditions noted are these: STIB 900, 72 h. In short, it runs like this:
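Bloodstream-form T. b. rhodesiense STIB 900, 10⁴ per well, in minimum essential medium with 2-mercaptoethanol and 15% heat-inactivated horse serum. Serial dilutions spanning […]. Incubated 37 °C, 5% CO₂, 72 h. Resazurin (Alamar Blue) then added and incubation continued. Fluorescence read at ex 536/em 588 nm as percent of control, IC50 calculated. Melarsoprol standard.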
In general terms: Alamar Blue is a resazurin reagent that responds to reducing activity.
Take `O=C(NCCOCCNc1ncnc2c1ncn2[C@@H]1O[C@H](CO)[C@@H](O)[C@H]1O)c1cccc(F)c1`: the IC50 worked out at 13.6 µM.

The molecule `O=C(CCCc1ccccc1)NCCOCCNc1ncnc2c1ncn2[C@@H]1O[C@H](CO)[C@@H](O)[C@H]1O` returned an IC50 of 4 µM. This IC50 is about 3.4-fold lower than that of the molecule before.

On to `COc1ccc(CC(=O)NCCOCCNc2ncnc3c2ncn3[C@@H]2O[C@H](CO)[C@@H](O)[C@H]2O)cc1OC`, for which the midpoint of inhibition, the IC50, lay at 9.2 µM. This IC50 is about 2.3-fold higher than that of the molecule before.

In turn, `O=C(NCCOCCNc1ncnc2c1ncn2[C@@H]1O[C@H](CO)[C@@H](O)[C@H]1O)C(c1ccccc1)c1ccccc1` registered an IC50 of 85.9 µM.

With `CC(=O)Nc1ccc(C(=O)NCCOCCNc2ncnc3c2ncn3[C@@H]2O[C@H](CO)[C@@H](O)[C@H]2O)cc1`, the IC50 was 132 µM.

On to `O=C(Cc1c(Cl)cccc1Cl)NCCOCCNc1ncnc2c1ncn2[C@@H]1O[C@H](CO)[C@@H](O)[C@H]1O`, for which the IC50 stood at 49.7 µM. Against the preceding molecule, the IC50 is about 2.7-fold lower.

`O=C(NCCOCCNc1ncnc2c1ncn2[C@@H]1O[C@H](CO)[C@@H](O)[C@H]1O)c1ccc(F)c(F)c1` returned an IC50 of 167 µM.

`O=C(Cc1cccc2ccccc12)NCCOCCNc1ncnc2c1ncn2[C@@H]1O[C@H](CO)[C@@H](O)[C@H]1O` yielded an IC50 above 170 µM.

In turn, `CC(C)=CC(=O)NCCOCCNc1ncnc2c1ncn2[C@@H]1O[C@H](CO)[C@@H](O)[C@H]1O` showed an IC50 of 125 µM.

With `COc1cccc(CC(=O)NCCOCCNc2ncnc3c2ncn3[C@@H]2O[C@H](CO)[C@@H](O)[C@H]2O)c1`, 132 µM corresponded to half-maximal inhibition (IC50). The IC50 values of the last two molecules are within 1.5-fold of each other.

`O=C(CCCc1c[nH]c2ccccc12)NCCOCCNc1ncnc2c1ncn2[C@@H]1O[C@H](CO)[C@@H](O)[C@H]1O` yielded an IC50 of 37.6 µM.

The molecule `O=C(CCCc1ccc([N+](=O)[O-])cc1)NCCOCCNc1ncnc2c1ncn2[C@@H]1O[C@H](CO)[C@@H](O)[C@H]1O` came in with an IC50 of 88.7 µM.

The molecule `O=C(NCCOCCNc1ncnc2c1ncn2[C@@H]1O[C@H](CO)[C@@H](O)[C@H]1O)c1ccc(Oc2ccccc2)cc1` came in with a half-inhibitory concentration (IC50) of 10 µM.

As for `O=C(CCCOc1ccccc1)NCCOCCNc1ncnc2c1ncn2[C@@H]1O[C@H](CO)[C@@H](O)[C@H]1O`, the IC50 stood at 3.4 µM.

Consider `COc1ccc(C(=O)NCCOCCNc2ncnc3c2ncn3[C@@H]2O[C@H](CO)[C@@H](O)[C@H]2O)cc1OC`, for which the IC50 is above 170 µM.
